High-throughput results (PubChem BioAssay)
Ba/F3 V617F tox – lowers viability of Ba/F3 cells expressing EpoR and JAK2V617F | ATP luminescence | inhibition, % at 5.6 µM | 220,000 compounds, 1.1% hits;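 active means inhibition above the campaign mean plus 3 SD over all tested compounds, cut at about 24% in these data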;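 further: cytokine-independent growth of Ba/F3 cells driven by EpoR plus mutant JAK2; 0% = DMSO-treated cells and 100% = JAK inhibitor I control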
BaF3 parental – parental Ba/F3 viability inhibition as JAK2V617F counter-screen; CellTiter-Glo ATP luminescence; inhibition, % at 5.6 µM; 220,000 compounds, 1.1% hits; AID 1486;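 active means inhibition above a per-campaign cutoff, the mean inhibition of all tested compounds plus 3 SD, cut at about 27% in these data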;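 further: 0% = DMSO wells and 100% = JAK Inhibitor I control wells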
MT stabilizer – stabilizes microtubules in HeLa cells. HeLa tubulin immunostaining HCS, 24 h; share of cells brighter than vehicle mean+2SD. 200,000 compounds, 0.83% hits. % tubulin-high responders, % at 10 µM;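 active means plate Z-score above 3 for both tubulin-high and condensed-nucleus cell shares, with cell loss under 80%, at 10 µM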;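 further: anti alpha tubulin signal scored within the nucleus-defined area of each cell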
KLF5 inhibitor – inhibitors of KLF5 expression | DLD-1 KLF5 promoter-luciferase reporter, luminescence | inhibition, % at 5 µM | 290,000 compounds, 0.23% hits;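 active means inhibition above a per-plate limit of that plate's mean compound inhibition plus 3 SD, cut at about 60% in these data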;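 further: 0% = DMSO wells and 100% = LY294002 at 200 µM; higher means less KLF5 promoter-driven luciferase light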
bCat nuc transl – modulators of beta-catenin nuclear translocation. HeLa beta-catenin nuclear translocation, immunofluorescence imaging. nuclear translocation activity, % at 5 µM. 190,000 compounds, 0.3% hits;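 active means nuclear translocation activity above 50% at 5 µM, with a well cell count of 50 or more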;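 further: per-cell ratio of nuclear to cytoplasmic median beta-catenin stain intensity; plate controls were DMSO negative control for no effect and GSK-3 inhibitor IX positive control for full effect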
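System: HeLa cells, endogenous beta-catenin; compound dosing: 5 µM primary single dose, 0.1% DMSO, 0.02–20 µM confirmation series; incubation: 24 h compound exposure at 37°C, 5% CO2; signal: beta-catenin immunofluorescence imaging with DAPI; evaluation: % activation, nuclear-to-cytoplasmic median beta-catenin signal ratio per cell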
IEC-6 tox – counter-screen for KLF5 inhibitors: cytotoxicity in IEC-6 cells; 290,000 compounds, 0.78% hits; IEC-6 cytotoxicity, luminescence viability; inhibition, % at 5 µM; in the data active means inhibition above about 22%;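 further: 0% = plate median of test compound wells and 100% = cytotoxic reference compound wells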
The depositor's hits bear a star; nt = no result given. Most compounds without a hit are left out; they make up all but 2.1% or so of the library.

SMILES	Ba/F3 V617F tox	BaF3 parental	MT stabilizer	KLF5 inhibitor	bCat nuc transl	IEC-6 tox
COc1ccc(Nc2nc(-c3ccc4c(c3)NC(=O)CO4)cs2)cc1	-2	5	4	-73	-2	-7
CCCCNc1ncnc2c1cnn2-c1ccc(Cl)cc1	4	9	18*	-113	48	19
COC(=O)c1ccc2c(c1)C(C)(C)C(/C=C/c1ccc(O)cc1)=[N+]2C	7	29*	41*	-12	41	4
COc1cc(/C=N/NC(=O)C(Cc2c[nH]c3ccccc23)NC(=O)OCC(C)C)cc([N+](=O)[O-])c1OCc1ccccc1 (centres undefined)	95*	100*	3	-12	0	3
Cc1ccc(-c2nnc(-c3cc(C)on3)o2)cc1	-5	1	nt	-217	-1	0
Cn1c(-c2cccs2)[n+](C)c2ccccc21	49*	32*	2	12	-3	7
c1ccc(-c2noc(CN3CCc4sccc4C3)n2)cc1	-1	3	11	-29	0	-10
COc1ccc(CN2CCc3ccccc3C2)c(OC)c1	-2	-4	nt	-3	1	1
CCCc1nnc(NC(=O)c2nc(S(=O)(=O)Cc3ccc(C)cc3)ncc2Cl)s1	nt	nt	nt	-7	nt	8
COc1cccc(CN(C)C(=O)c2cc(COc3ccc4ncccc4c3)on2)c1	54*	71*	5	-32	-1	14
Clc1ccccc1OCc1nnc(-c2ccccc2Br)o1	2	6	6	-119	-1	1
O=C(Nc1cccnc1)c1cc(-c2ccccc2)on1	-3	1	3	1	-2	0
N#Cc1cn(Cc2ccncc2)c(=O)[nH]c1=O	-2	0	4	-10	-5	9
Cc1cccc(OCC(=O)Nc2cc(NC(=O)COc3cccc(C)c3C)cc(C(=O)O)c2)c1C	nt	nt	nt	-21	nt	4
CCOc1ccc(-n2c(-c3ccccc3)c[n+]3c2CCC3)cc1	79*	68*	4	-13	5	20
Cc1ccc(Nc2nc(N)nc(CN3CCC(C)CC3)n2)c(C)c1	-2	89*	3	-9	nt	6
CN1CCN(c2ccc(S(=O)(=O)N3CCCCC3)cc2NC(=O)Cc2ccc(Cl)cc2)CC1	52*	38*	4	-23	-2	3
O=C(Nc1ccc(CN2CCCCC2)cc1)Nc1ccccc1Cl	1	59*	3	-19	0	9
O=Nc1ccc(O)c2ncccc12	99*	103*	nt	10	-1	19
Clc1ccc(CN2C3=NCCN3c3ccccc32)cc1	0	62*	6	-7	-6	-2
CN(C)CCCN(C(=O)CCOc1ccccc1)c1nc2ccc(F)cc2s1	26*	8	3	-11	-1	1
CCN(Cc1ccccc1)C(=O)c1oc2ccc(S(=O)(=O)N3CCOCC3)cc2c1C	nt	nt	nt	-1	nt	11
COc1cc(-n2c(C)nc3cc(C(=O)NCC4CCCO4)ccc32)cc(OC)c1OC (centres undefined)	nt	nt	nt	-3	nt	0
CC(C)c1csc(CN2CCCC(CCC(=O)NCc3ccccc3F)C2)n1 (centres undefined)	3	7	25*	-3	3	6
O=C(C1=C[C@@H](c2ccccc2)C[C@@H](OCc2ccc(CO)cc2)O1)N1CCN(Cc2ccc3c(c2)OCO3)CC1	-2	-2	13*	6	14	6
SMILES	Ba/F3 V617F tox	BaF3 parental	MT stabilizer	KLF5 inhibitor	bCat nuc transl	IEC-6 tox
CCOc1ccc(S(=O)(=O)Nc2cccc(OC)c2)cc1	1	6	16*	-12	nt	-4
Brc1ccc2[nH]c3c(N4CCc5ccccc5C4)ncnc3c2c1	1	1	7	-2	11	-2
COCCNc1c2c(nc3c(-c4ccccc4)c(C)nn13)CCCC2	1	8	3	-11	nt	-2
Cc1ccccc1NNC(N)=S	-1	4	4	-10	0	0
CCOC(=O)N1CCN(C(=O)CN(c2ccc(Oc3ccccc3)cc2)S(C)(=O)=O)CC1	-2	34*	2	-9	0	-5
Cc1ccc(-n2cc(CNCC3CC(=O)N(C4CC4)C3)c(-c3cccc(C)c3)n2)cc1 (centres undefined)	0	8	5	-29	-1	8
COc1ccc(N/C(C)=C2/C(=O)C(=O)N(CCO)C2c2ccc([N+](=O)[O-])cc2)cc1 (centres undefined)	-5	3	1	2	0	-1
Cc1nn2cc(-c3cccc(Cl)c3)cnc2c1Cl	2	4	20*	-1	70*	3
CS(=O)(=O)c1ccc(S(=O)CC(=O)OCc2ccccc2)c([N+](=O)[O-])c1 (centres undefined)	43*	-5	4	-7	2	-6
CCOC(=O)c1ccc(-n2c(CCC(=O)O)ccc2-c2cccs2)cc1	1	7	3	-19	0	-6
COc1ccc(N(C(=O)CCl)C(C(=O)NCCc2ccccc2)c2cccs2)cc1 (centres undefined)	102*	30*	13	6	2	41*
CCn1cc(C(=O)O)c(=O)c2cnc(N3CCN(C(=S)NC(=O)c4ccc(Cl)cc4)CC3)nc21	0	-3	nt	13	0	-6
CSCC(CO)NS(=O)(=O)c1ccc(C)cc1 (centres undefined)	1	-2	nt	-14	2	3
CC(=O)N1CCN(CC(=O)Nc2cccc(S(=O)(=O)N3CCCCCC3)c2)CC1	5	5	1	-35	0	6
CCN1CC(CN(C)Cc2nc(-c3ccc(C(F)(F)F)cc3)no2)CC1=O (centres undefined)	-5	4	2	-17	57*	-9
CC(=O)Nc1nc2ccc(S(=O)(=O)N3CCCC3)cc2s1	nt	nt	nt	-18	nt	-3
O=C(CC(C(=O)N1CCc2ccccc21)n1ccnc1)NCC1CCCO1 (centres undefined)	1	95*	5	-30	0	0
COc1ccc(/C=N/NC(=O)c2cccnc2)cc1Cn1nc([N+](=O)[O-])c(Br)c1C	3	6	27*	32	-5	11
CCN(CC)c1nc(Nc2ccc([N+](=O)[O-])cc2)nc(N(CC)CC)n1	nt	nt	nt	-37	nt	3
CCc1nc(CN2CCCC(C(=O)c3ccc4c5c(cccc35)CC4)C2)c(C)[nH]1 (centres undefined)	3	82*	2	-13	1	10
CCC1=Nc2cc(C(=O)NCCCOC(C)C)ccc2Sc2ccccc21	-2	5	5	-3	nt	1
Cc1ccc(N2C(=O)N(CC(=O)N3CCOCC3)C(=O)C2C)cc1 (centres undefined)	4	4	1	-4	-1	0
O=c1c2ccccc2nc2n1C(CSc1ccc(F)cc1)CS2 (centres undefined)	3	12	4	-3	-3	0
CCOc1ccc(NC(C(=O)Nc2cccc(C(C)=O)c2)c2ccccc2)cc1 (centres undefined)	51*	54*	6	11	-4	6
COC(=O)c1sc2ccccc2c1-n1cccc1C(=O)C(=O)Nc1ccc(F)cc1	-1	2	3	-19	0	-6
